molecular target: T1, Melatonin receptor (Gallus gallus, UniProt P49288+P51050+P49285); assay: Effect of compound on Melatonin receptor in chicken brain in the presence of MnCl2

Work on `CCC(=O)NCCc1c(OC)ccc2ccccc12` yielded a Ki of 0.297 nM.

molecular target: T1, Melatonin receptor; assay: Competitive binding by the displacement of 2-[125I]- Iodomelatonin binding from melatonin receptors in chicken brain membranes; type: cell membranes, Membrane
Outline: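 Whole chicken brain (Redbro, 4 months) homogenized in ice-cold 50 mM Tris-HCl pH 7.4, washed twice by centrifugation, and resuspended at 5 mg protein/mL. Filtration through PEI-soaked glass fiber filters, then gamma counting. Nonspecific binding defined with 10 μM 2-iodomelatonin. Triplicates. Ki from IC50 by Cheng-Prusoff; one or two determinations.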

Compared with `COc1ccc(C)cc1CCNC(C)=O`, `COc1ccc(Br)cc1CCNC(C)=O` is 4.6-fold lower in Ki: 192 nM for the first, 42 nM for the second.

Going from `COc1ccc2ccc(OC)c(CCNC(=O)C(F)(F)F)c2c1` to `COc1ccc2ccc(OC)c(CCNC(C)=O)c2c1`, the Ki falls from 0.4 nM to 0.1 nM (4-fold).

First: COc1ccc2ccccc2c1CC(C)NC(C)=O (stereo not given)
Second: COc1ccc2ccccc2c1CCNC(C)=O
The Ki of the first is 160-fold higher: 421 nM for the first, 2.68 nM for the second.

Compared with `CCC(=O)NCCc1cc(Br)ccc1OC`, `CCC(=O)NCCc1cc(OC)ccc1OC` is 2.2-fold higher in Ki: 8 nM for the first, 17.5 nM for the second.

Going from `CC(=O)NCCc1cccc2ccccc12` to `COc1ccccc1CCNC(C)=O`, the Ki falls from 321 nM to 213 nM (1.5-fold).

`COc1ccc2ccccc2c1CCNC(=O)C(F)(F)F` and `CCC(=O)NCCc1c(OC)ccc2ccccc12` are within 1.5-fold of each other in Ki: 0.54 nM for the first, 0.68 nM for the second.

Going from `CCCCC(=O)NCCc1c(OC)ccc2ccccc12` to `CCCC(=O)NCCc1c(OC)ccc2ccccc12`, the Ki falls from 237 nM to 1.37 nM (170-fold).

First: COc1ccc2ccccc2c1CCNC(=O)C1CC1
Second: COc1ccc2ccc(OC)c(CCNC(=O)C3CC3)c2c1
The Ki of the first is 390-fold higher: 19.4 nM for the first, 0.05 nM for the second.

Going from `COc1ccc(OC)c(CCNC(=O)C2CC2)c1` to `COc1ccc(OC)c(CCNC(C)=O)c1`, the Ki falls from 386 nM to 69.9 nM (5.5-fold).

First: CCC(=O)NCCc1c(OC)ccc2ccc(OC)cc12
Second: CCc1ccc(OC)c(CCNC(C)=O)c1
The Ki of the first is 3100-fold lower: 0.07 nM for the first, 217 nM for the second.

`COc1cccc(CCNC(C)=O)c1` showed a Ki of 253 nM.

With `COc1ccc(CCNC(C)=O)cc1` the Ki was > 1000 nM.
In the case of `CC(=O)NCCc1ccc(Cl)cc1`, the Ki is reported as > 1000 nM.
`CC(=O)NCCc1cccc(Cl)c1` was tested, and the Ki was > 1000 nM.
`CC(=O)NCCc1ccccc1Cl` was tested, and the Ki was > 1000 nM.
With `CCCCC(=O)NCCc1cc(OC)ccc1OC` the Ki was > 1000 nM.
`CC(=O)NCCc1cccc(F)c1` was tested, and the Ki was > 1000 nM.
`COc1ccc2ccccc2c1CC(C)NC(=O)C(F)(F)F` (stereo not given) was tested, and the Ki was > 1000 nM.

molecular target: T1, Melatonin receptor; assay: Effect of compound on Melatonin receptor in chicken brain in the presence of GTP-gamma-S

`CCC(=O)NCCc1c(OC)ccc2ccccc12` was tested, and the Ki was 2.86 nM.

From ChEMBL document CHEMBL1128682, “Design and synthesis of new naphthalenic derivatives as ligands for 2-[125I]iodomelatonin binding sites” (J Med Chem, 1995)
